Data set [1] is described as follows: Stability in human plasma assessed as parent compound remaining at 5 uM measured after 1 hr by LC-MS/MS analysis relative to control. Format: ADME, cell-free. The conditions noted are these: read-out: Stability. The method, boiled down:
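Compound at 5 μM incubated 1 h at 37 °C in 50% human plasma in PBS; % remaining determined by LC–MS.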

A short description of data set [2]: Permeability of the compound at 500 uM after 20 hrs by PAMPA. It is filed as ADME. The method, boiled down:
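Artificial membrane permeation with 500 μM compound in the donor compartment; after 20 h, receiver wells read by spectrophotometry and % flux derived by normalizing to flux across a blank filter.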

The nature of data set [3]: Microsomal stability in human liver microsomes assessed as intrinsic clearance at 1 uM measured up to 50 mins in presence of NADPH by LC-MS/MS analysis. It is filed as ADME, Microsome. Put shortly: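 Oxidative stability in NADPH-supplemented human liver microsomes; compound at 1 μM, depletion followed by LC–MS/MS for up to 50 min at 37 °C. Intrinsic clearance calculated from half-life, assay volume and microsomal protein amount (μL/min/mg).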
For orientation: Liver microsomes are a subcellular fraction often used to study metabolism.

Data set [4] in a line: Kinetic aqueous solubility of compound in HEPES buffer at pH 7.4 at 500 uM measured after 90 mins by spectrophotometry analysis. Format: physicochemical. Put shortly:
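Compound-saturated HEPES buffer (pH 7.4, from DMSO stocks, 500 μM) shaken 90 min at room temperature, filtered, then diluted with an equal volume of acetonitrile.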

Each structure is given as a SMILES string.

In the case of `O=C(O)c1ccc(OCc2c(-c3c(Cl)cccc3C(F)(F)F)noc2-c2cc[nH]c2)cc1`, the remaining at 1 h, 5 µM in data set [1] was determined as 74.2%. Besides, the permeability in data set [2] stood at 40.9%. Further, in data set [3], the CLH was determined as 57.8 µL/min/mg. The compound also yielded a Kinetic_solubility in data set [4] of 436 µM.

`O=C(O)c1ccc(OCc2c(-c3c(Cl)cccc3C(F)(F)F)noc2-c2ccc[nH]2)cc1`: the remaining at 1 h, 5 µM in data set [1] came to 89.5%. The permeability in data set [2] is reported as 50.5%. Also, the CLH in data set [3] was 68 µL/min/mg. In addition, in data set [4], the Kinetic_solubility worked out at 421 µM.

Consider `O=C(O)c1ccc(OCc2c(-c3c(Cl)cccc3C(F)(F)F)noc2-c2cn[nH]c2)cc1`, for which, in data set [1], the remaining at 1 h, 5 µM was determined as 100%. Moreover, the permeability in data set [2] is recorded as 23%. Besides, the CLH in data set [3] amounted to 8.8 µL/min/mg. Also, in data set [4], the Kinetic_solubility stood at 476 µM.

For the compound `O=C(O)c1ccc(/C=C/c2c(-c3c(Cl)cccc3C(F)(F)F)noc2-c2cc[nH]c2)cc1`, the remaining at 1 h, 5 µM in data set [1] came to 59.5%. Also, the permeability in data set [2] is 40.3%. The CLH in data set [3] was found to be 69 µL/min/mg. Besides, in data set [4], the Kinetic_solubility turned out to be 392 µM.

Regarding `O=C(O)c1ccc(OCc2c(-c3c(Cl)cccc3C(F)(F)F)noc2-c2cc[nH]c2)cc1F`, the remaining at 1 h, 5 µM in data set [1] is 97.1%. Also, in data set [2], the permeability amounted to 37.3%. Further, the CLH in data set [3] was 77 µL/min/mg. The compound further showed a Kinetic_solubility in data set [4] of 445 µM.

Consider `O=C(O)c1ccc(NCc2c(-c3c(Cl)cccc3C(F)(F)F)noc2-c2cc[nH]c2)cc1`, for which, in data set [1], the remaining at 1 h, 5 µM was found to be 79.1%. For the same compound, in data set [2], the permeability is reported as 36.1%. Moreover, the CLH in data set [3] came out at 31.2 µL/min/mg. In data set [4], this compound showed a Kinetic_solubility of 460 µM.

As to `O=C(O)c1ccc(-c2nn(C(=O)c3c(Cl)cccc3C(F)(F)F)c3ccccc23)cc1`, the remaining at 1 h, 5 µM in data set [1] stood at 95.5%. Also, the permeability in data set [2] worked out at 29.7%. Further, the CLH in data set [3] was 0.4 µL/min/mg. For the same compound, in data set [4], the Kinetic_solubility was determined as 423 µM.
